This passage reports EC50 results from ChEMBL document CHEMBL1159001, “Isolation, purification, and cytotoxicity of 5-methoxypodophyllotoxin, a lignan from a root culture of Linum flavum” (1992).

≈ marks a conversion by molar mass, not a printed value.

Experiment [1] is described as follows: Cytotoxicity against mouse EAT cells after 4 days by trypan blue assay. Format: functional. The settings on record: 96 h, read-out: ED50 (the source's name). The method, boiled down:
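Murine Ehrlich ascites tumor cells grown in suspension in RPMI 1640 with 10% fetal calf serum, streptomycin and penicillin G (doubling time 12–14 h). Exponential-phase cells, viability >95% by trypan blue. Lignans came from 0.5 or 5 mM 96% EtOH stocks, in 24 twofold dilutions. 2000 viable cells/well, incubated 4 days at 37°, 5% CO2. Sedimented pellet diameters were compared visually with untreated wells, and ED50 derived as 50% growth inhibition.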

The test system of experiment [2] is HeLa. The experiment can be described thus: Cytotoxicity against human HeLa cells after 4 days by trypan blue assay. The experiment is classed as functional. The settings on record: 96 h, read-out: ED50 (the source's name). The method, boiled down: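 HeLa cells cultured in Joklik's MEM with 10% fetal calf serum, streptomycin and penicillin G (doubling time ca. 24 h). Exponentially growing cells with >95% trypan-blue viability. Lignans were taken from 0.5 or 5 mM stocks in 96% EtOH, and 24 twofold dilutions were made in medium. 2000 cells/well, 4 days at 37°, 5% CO2. Growth was scored visually by pellet diameter against untreated controls, and ED50 (50% growth inhibition) calculated.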

`COc1cc([C@@H]2c3cc4c(c(OC)c3[C@H](O)[C@H]3COC(=O)[C@H]23)OCO4)cc(OC)c1OC`: the EC50 in experiment [1] amounted to 32 µg/mL (≈ 72 µM); in experiment [2], 22 µg/mL (≈ 49.5 µM).

On to `COc1cc([C@@H]2c3cc4c(cc3[C@H](O[C@@H]3O[C@H](CO)[C@@H](O)[C@H](O)[C@H]3O)[C@H]3COC(=O)[C@H]23)OCO4)cc(OC)c1OC`, for which the EC50 in experiment [1] turned out to be 30 µg/mL (≈ 52 µM); in experiment [2], 21.8 µg/mL (≈ 37.8 µM).

Regarding `COc1cc([C@@H]2c3cc4c(cc3[C@@H](O[C@@H]3O[C@@H]5CO[C@@H](C)O[C@H]5[C@H](O)[C@H]3O)[C@H]3COC(=O)[C@H]23)OCO4)cc(OC)c1O` [ETOPOSIDE], the values for the EC50 in experiment [1] and in experiment [2] were 1.1 µg/mL (≈ 1.87 µM) and 7.9 µg/mL (≈ 13.4 µM), respectively.

On to `COc1cc([C@@H]2c3cc4c(cc3[C@H](O)[C@H]3COC(=O)[C@H]23)OCO4)cc(OC)c1OC` [PODOFILOX], for which the EC50 in experiment [1] worked out at 42.8 µg/mL (≈ 103 µM); in experiment [2], 20.5 µg/mL (≈ 49.5 µM).

With `COc1cc([C@@H]2c3cc4c(cc3[C@@H](O[C@@H]3O[C@@H]5CO[C@@H](c6cccs6)O[C@H]5[C@H](O)[C@H]3O)[C@H]3COC(=O)[C@H]23)OCO4)cc(OC)c1O` [TENIPOSIDE], the EC50 in experiment [1] is 0.06 µg/mL (≈ 0.0914 µM); in experiment [2], 0.3 µg/mL (≈ 0.457 µM).
